# Measurements published in PubChem BioAssay.
# Activity calls are given as the source filed them.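 How the source made its calls, unless noted: active means viability at or below 30% in both replicate assays; inconclusive means viability at or below 30% in just one of the two assays; inactive means the rest.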
# Columns and labels:
# [1] = biological target: Pantothenate synthetase (Mycobacterium tuberculosis (strain ATCC 25618 / H37Rv)) (UniProt P9WIL5); test: Recombinant Mtb pantothenate synthetase (PanC) inhibitors, coupled enzyme, confirmatory (AID 375; call rule not given here;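 further: 0% = full reaction with vehicle and 100% = no enzyme background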); conditions: coupled enzyme assay; at 10 µM, stronger effect = higher value
# Pantothenate synthetase (Mycobacterium tuberculosis (strain ATCC 25618 / H37Rv)), sequence (P9WIL5 whole entry, looked up): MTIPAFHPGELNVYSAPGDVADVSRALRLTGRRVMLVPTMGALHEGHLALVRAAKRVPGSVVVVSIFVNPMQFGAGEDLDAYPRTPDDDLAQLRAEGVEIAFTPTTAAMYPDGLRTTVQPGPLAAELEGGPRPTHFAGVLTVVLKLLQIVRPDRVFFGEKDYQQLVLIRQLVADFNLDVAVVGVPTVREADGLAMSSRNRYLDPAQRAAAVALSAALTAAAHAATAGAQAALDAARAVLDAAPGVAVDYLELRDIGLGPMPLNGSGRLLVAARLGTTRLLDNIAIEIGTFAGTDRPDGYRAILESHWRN
# [2] = SK-BR-3 cell growth inhibitors, pilot screen, 24 h, human (AID 572;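 active means viability at or below 10% of carrier control in both of two separate runs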;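 further: compound exposure lasted between 18 and 24 h rather than exactly 24 h; 100% = carrier-treated control wells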); conditions: SK-BR-3 viability, CellTiter-Glo luminescence, at 10 µM, stronger effect = lower value
# [3] = HUVEC growth inhibition – cell-based, human, primary screen (AID 575); conditions: HUVEC proliferation, CellTiter-Glo luminescence, 72 h; at 10 µM; stronger effect = lower value;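 further: 100% = median of untreated cell wells with 0.1% DMSO on each plate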
# Outline: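 Test system: HUVEC primary cells. Quantity: 1250 endothelial cells in each well. Dosing: single-point 10 µM, DMSO 0.1% final. Incubation: 72 h treatment at 37 °C. Measured by: CTG luminescence. Control set: DMSO cell controls and MePR drug controls. Plate: collagen-coated 384-well format.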
# [4] = growth inhibitors of H69AR lung tumor, primary screen, human, duplicate replicates (AID 580;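 active means viability at or under a set limit in both replicates, limit being median viability minus 3 SD, cut at about 48% in these data, passing the limit was not always enough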;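 further: 100% = mean luminescence of untreated wells and 0% = no signal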); conditions: H69AR lung tumor cells viability, ATP luminescence, 72 h; at 10 µM; stronger effect = lower value
# [5] = reversal of MRP1-mediated doxorubicin resistance, pilot screen, H69AR cells, doxorubicin co-treatment (AID 601;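 active means viability loss from added drug above about 55%, and viability with drug at most 40%, in both replicates, limit read from the data, passing the limit was not always enough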); conditions: CellTiter-Glo, 72 h, at 10 µM; for differential viability (reversal): stronger effect = higher value
# [6] = 384-well plate pilot, post-Golgi transport modulator project, inhibition of yeast transport mutant growth (AID 636; in the data active means inhibition above about 31%); conditions: absorbance 615 nm, about 18 h, stronger effect = higher value
# [7] = growth suppression of yeast trafficking mutant, preliminary HTS, modulators of trafficking downstream of Golgi apparatus project, 1536-format plate, OD 615 nm (AID 637; in the data active means inhibition above about 30%); conditions: yeast transport mutant growth, absorbance 615 nm, 18 h; stronger effect = higher value
# [8] = H69AR cells + 2 uM doxorubicin, measured here: viability with 2 uM doxorubicin, stronger effect = lower value
# [9] = H69AR cells, compound alone cytotoxicity
Compound,inhibition [1],viability [2],viability [3],viability [4],differential viability (reversal) ([5]; H69AR cells + 2 uM doxorubicin),"viability [5, 8]","viability [5, 9]",inhibition [6],inhibition [7]
CC(C)OCCCNC(=O)c1c(N)n(Cc2cccs2)c2nc3ccccc3nc12,0% (inactive),26%,6.24% (active),61.1% (inactive),-18.8% (inactive),79.8%,61.1%,-2.47% (inactive),-7.33% (inactive)
CC(NC(C)(C)C)C(=O)c1cccc(Cl)c1 (stereo not given),0% (inactive),87% (inactive),74.8% (inactive),99.5% (inactive),4.02% (inactive),95.5%,99.5%,-1.17% (inactive),1.67% (inactive)
C[N+]1(C)CCN(c2ccccc2)CC1,8% (inactive),118% (inactive),95.8% (inactive),84.9% (inactive),-12.1% (inactive),97%,84.9%,-1.69% (inactive),0.5% (inactive)
O=C(O)CCCc1ccc(N(CCCl)CCCl)cc1,0% (inactive),78% (inactive),68.1% (inactive),81.8% (inactive),-17.3% (inactive),99.1%,81.8%,-1.17% (inactive),0.67% (inactive)
Cc1cc(OCC(=O)O)c2c3c(c(=O)oc2c1)CCCC3,1% (inactive),132% (inactive),85.9% (inactive),84.8% (inactive),-3.02% (inactive),87.9%,84.8%,-4.16% (inactive),7.38% (inactive)
CN(C)CCc1nc2ccccc2c(=O)n1-c1ccccc1,0% (inactive),107% (inactive),92.1% (inactive),90.6% (inactive),-1.03% (inactive),91.6%,90.6%,-2.08% (inactive),-4.43% (inactive)
C#C[C@]1(O)CC[C@H]2[C@@H]3CCC4=CC(=O)CC[C@]4(C)[C@H]3CC[C@@]21C,4% (inactive),101% (inactive),91.6% (inactive),91.3% (inactive),-13.7% (inactive),105%,91.3%,-1.69% (inactive),11.2% (inactive)
CCOc1cccc(N2C(=O)CC(=O)NC2=O)c1,0% (inactive),124% (inactive),107% (inactive),94.5% (inactive),-2.27% (inactive),96.8%,94.5%,-2.6% (inactive),-8.55% (inactive)
CC(C)[C@H]1C(=O)N2CCC[C@H]2[C@]2(O)O[C@](NC(=O)[C@@H]3C=C4c5cccc6[nH]cc(c56)C[C@H]4N(C)C3)(C(C)C)C(=O)N12,5% (inactive),104% (inactive),86.4% (inactive),104% (inactive),0.81% (inactive),103%,104%,-0.78% (inactive),7.17% (inactive)
[N-]=[N+]=CC(=O)OC[C@H](N)C(=O)O,0% (inactive),99% (inactive),96.5% (inactive),88.5% (inactive),-17.2% (inactive),106%,88.5%,1.56% (inactive),1.83% (inactive)
CCOC(=O)c1cc2c(cn1)[nH]c1ccccc12,6% (inactive),122% (inactive),89.3% (inactive),88% (inactive),3.16% (inactive),84.8%,88%,-0.91% (inactive),-3.17% (inactive)
O=C(O)Cn1cc(C(=O)c2ccccc2)c2ccccc21,0% (inactive),89% (inactive),104% (inactive),94.7% (inactive),-1.34% (inactive),96%,94.7%,-7.07% (inactive),-0.36% (inactive)
C=C1CC[C@@]2(O)[C@H]3Cc4ccc(O)c5c4[C@@]2(CCN3CC2CC2)[C@H]1O5,0% (inactive),101% (inactive),95.2% (inactive),110% (inactive),14.7% (inactive),95.5%,110%,-1.43% (inactive),6.83% (inactive)
CCCNC(=O)c1c(N)n(Cc2ccc3c(c2)OCO3)c2nc3ccccc3nc12,0% (inactive),102% (inactive),21.8% (active),43.8% (active),6.99% (inactive),36.8%,43.8%,-3.2% (inactive),0.66% (inactive)
O=C(C1CCCN(c2nnc(-n3cccc3)s2)C1)N1CCC2(CC1)OCCO2 (stereo not given),0% (inactive),83% (inactive),109% (inactive),94.3% (inactive),12.8% (inactive),81.6%,94.3%,-7.33% (inactive),-5.09% (inactive)
O=C(CN1C2CCC1CC(O)(c1cccnc1)C2)Nc1ccc2c(c1)OCO2 (stereo not given),11% (inactive),72% (inactive),90.2% (inactive),91.3% (inactive),2.46% (inactive),88.8%,91.3%,-6.53% (inactive),3.44% (inactive)
CCOC(=O)C1=C(N)OC(C)=C(C(=O)OCCOC)C12C(=O)Nc1ccccc12 (stereo not given),5% (inactive),85% (inactive),92% (inactive),98.2% (inactive),-9.01% (inactive),107%,98.2%,-4.52% (inactive),1.64% (inactive)

Compound,inhibition [1],viability [2],viability [3],viability [4],differential viability (reversal) ([5]; H69AR cells + 2 uM doxorubicin),"viability [5, 8]","viability [5, 9]",inhibition [6],inhibition [7]
COc1ccc(Cc2nccc3cc(OC)c(OC)cc23)cc1OC,0% (inactive),88% (inactive),78.6% (inactive),81.7% (inactive),-0.28% (inactive),82%,81.7%,0.39% (inactive),-2.5% (inactive)
Cc1ccnc(-n2c(-c3ccco3)nc3ccccc3c2=O)c1,0% (inactive),105% (inactive),107% (inactive),99.8% (inactive),10.2% (inactive),89.6%,99.8%,-2.47% (inactive),1.15% (inactive)
c1ccc2c3c([nH]c2c1)CNCC3,0% (inactive),116% (inactive),77.7% (inactive),89.9% (inactive),9.92% (inactive),80%,89.9%,-1.17% (inactive),0.5% (inactive)
CC(C)(C)P(=O)(c1ccncc1)N1CCCC1 (stereo not given),4% (inactive),111% (inactive),105% (inactive),92.8% (inactive),-5.79% (inactive),98.6%,92.8%,-7.3% (inactive),-2.18% (inactive)
CN(C)[C@@H]1C(=O)C(C(N)=O)=C(O)[C@@]2(O)C(=O)C3=C(O)c4c(O)cccc4[C@@](C)(O)[C@H]3C[C@@H]12,2% (inactive),91% (inactive),102% (inactive),102% (inactive),11.8% (inactive),89.8%,102%,0.13% (inactive),-2% (inactive)
COC(=O)C1C2c3ccccc3OC1(C)N=c1s/c(=C/c3cnn(C)c3C)c(=O)n12 (stereo not given),7% (inactive),98% (inactive),83.4% (inactive),91.8% (inactive),2.92% (inactive),88.8%,91.8%,-0.81% (inactive),8.18% (inactive)
CC(C)[C@@]1(NC(=O)[C@@H]2C=C3c4cccc5[nH]cc(c45)C[C@H]3N(C)C2)O[C@@]2(O)[C@@H]3CCCN3C(=O)[C@H](Cc3ccccc3)N2C1=O,3% (inactive),103% (inactive),89% (inactive),90.5% (inactive),-9.99% (inactive),101%,90.5%,-0.13% (inactive),16.8% (inactive)
NCC1(CC(=O)O)CCCCC1,3% (inactive),105% (inactive),101% (inactive),96.8% (inactive),7.93% (inactive),88.9%,96.8%,-1.17% (inactive),2% (inactive)
CC(=NCCCN1CCOCC1)c1c(O)n(-c2ccccc2C)c(=O)[nH]c1=O,0% (inactive),100% (inactive),91.3% (inactive),92.2% (inactive),5.16% (inactive),87%,92.2%,-0.14% (inactive),-5% (inactive)
CN1CC[C@@]23CCCC[C@@H]2[C@@H]1Cc1ccc(O)cc13,1% (inactive),88% (inactive),79.4% (inactive),95.8% (inactive),7.79% (inactive),88%,95.8%,-3.12% (inactive),-0.33% (inactive)
O=C1CC[C@@]2(O)[C@H]3Cc4ccc(O)c5c4[C@@]2(CCN3CC2CC2)[C@H]1O5,4% (inactive),95% (inactive),90.6% (inactive),99.5% (inactive),11% (inactive),88.6%,99.5%,0.26% (inactive),2.17% (inactive)
C[C@H]1OC[C@@H](C[N+](C)(C)C)O1,0% (inactive),103% (inactive),99.6% (inactive),106% (inactive),7.41% (inactive),98.6%,106%,-1.43% (inactive),4.67% (inactive)
Cc1cccc(-n2c(O)c(C=NCCCN3CCOCC3)c(=O)[nH]c2=O)c1C,2% (inactive),,100% (inactive),105% (inactive),14.8% (inactive),90.7%,105%,0.8% (inactive),-2.7% (inactive)
C#CCN(C)C(C)Cc1ccccc1 (stereo not given),5% (inactive),115% (inactive),88.3% (inactive),99.3% (inactive),-5.18% (inactive),104%,99.3%,-0.26% (inactive),2.33% (inactive)
CCC(C)NC(=O)c1c(N)n(CC2CCCO2)c2nc3ccccc3nc12 (stereo not given),0% (inactive),93% (inactive),53.4% (inactive),,-8.02% (inactive),61.5%,53.4%,-0.4% (inactive),4.92% (inactive)
COc1ccccc1CN1CCN(C(=O)Cc2ccccc2)CC1,1% (inactive),97% (inactive),101% (inactive),99.6% (inactive),3.51% (inactive),96.1%,99.6%,-4.8% (inactive),-4.36% (inactive)
